# The array DNA melting data of Ke et al. (doi:10.1101/2024.01.08.574731)
# Columns and labels:
# [1] = melting temperature; fluorescence melt of hairpins on a sequencing array, two-state fit, raised by 9.35 °C to match UV melts; settings: sodium 0.088 M
# How it was run: (§1)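 Melting temperature and folding enthalpy were derived from bootstrapped two-state fits. The fitted temperatures were raised by 9.35 °C to agree with UV melts, and four replicates were combined by inverse variance. The underlying data were Cy3 fluorescence images of library hairpins, with annealed Cy3 and quencher oligos, on a sequenced MiSeq flow cell in 50 mM Na-HEPES pH 8.0, 25 mM NaCl, taken in 2.5 °C steps up to 60 °C, normalised to pre-quench Cy3 and to control constructs.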
# [2] = folding enthalpy; higher = less favourable; fluorescence melt of hairpins on a sequencing array, two-state fit; settings: sodium 0.088 M
# How it was run: as §1
Sequence,Tm [1],folding enthalpy [2]
GCACAGCGAAAGCGGAGC ((.(.((....)).).)),61.6 °C,-25.9 kcal/mol
GTGTACGAAAGTAGGCAC ((((((....)))..))),32.8 °C,-16.5 kcal/mol
GACATTGGAAACAGTGTC ((((.((....)).)))),42.6 °C,-33.1 kcal/mol
GAAAACGAAAGTTCGTTC ((((((....)))..))),25.1 °C,-10.8 kcal/mol
GATCAAACATTTGATC ((((((....)))))),42.4 °C,-30.2 kcal/mol
GATCCATGCTTGGATC ((((((....)))))),55.1 °C,-43.6 kcal/mol
GATCGATGACTCGATC ((((((....)))))),49.5 °C,-30.5 kcal/mol
GCACGAGCGAAAGCTTGC (((..(((....)))))),41 °C,-11.3 kcal/mol
GCGGCAAACCGC ((((....)))),55.8 °C,-27.8 kcal/mol
GTGCGAGAAATCGCAC ((((((....)))))),68.2 °C,-28 kcal/mol
GATGATGAAAATCATC ((((((....)))))),51.2 °C,-29 kcal/mol
GATCATACGGATGATC ((((((....)))))),47.1 °C,-39.6 kcal/mol
GATCATGAGGATGATC ((((((....)))))),43.7 °C,-38.4 kcal/mol
GGGTCCGGAAACGAACCC ((((.((....)).)))),49 °C,-31.9 kcal/mol
GATCACAGGCGTGATC ((((((....)))))),57.3 °C,-36 kcal/mol
GCTGTGGCGAAAGCCAGC (((..(((....)))))),52.2 °C,-13.8 kcal/mol
GCGATGCGAAAGCCACGC (((..((....))..))),52.1 °C,-21.1 kcal/mol
GGGTACGGAAACGTGCTC (.(.(((....))).).),43.1 °C,-21.5 kcal/mol
GTGACTGGAAACAGCCAC (((.(((....))).))),47.9 °C,-41.7 kcal/mol
GGTAGTACGAAAGTAACC (((..(((....)))))),27.4 °C,-10.7 kcal/mol
GTTTATGAAAATAAAC ((((((....)))))),42.4 °C,-33 kcal/mol
GAGTGACCGAAAGGTCTC (((..(((....)))))),35 °C,-9.86 kcal/mol
GGTCACGAAAGTGGAACC ((((((....)))..))),40.5 °C,-18.3 kcal/mol
GATCCAGTACTGGATC ((((((....)))))),57.1 °C,-47.2 kcal/mol

Sequence,Tm [1],folding enthalpy [2]
GGCGTCGCGAAAGCGGCC (((..(((....)))))),58.7 °C,-13 kcal/mol
GCGCGCGAAAGCGTCCGC ((((((....)))..))),53 °C,-14.9 kcal/mol
GGCTTCGAAAGAATGCC ((((((....))).))),50.7 °C,-27.9 kcal/mol
CGTACGGAAACGTAGACG ((((((....)))..))),36.6 °C,-17 kcal/mol
CTTCTGAAAAGAAG (((((....))))),43.3 °C,-14.7 kcal/mol
GAAGCCGAAAGGCTATTC ((((((....)))..))),33.7 °C,-8.63 kcal/mol
GATTTAGGAAACTAAATC (((((((....))))))),48 °C,-42.9 kcal/mol
GCGAGCGAAAGCTGACGC ((((((....)))..))),51.1 °C,-24.7 kcal/mol
GGCTCAGGAAACTAAGCC ((((.((....)).)))),39 °C,-29.1 kcal/mol
GCGCGGCGAAAGCTGTGC ((.(.((....)).).)),65.2 °C,-32.2 kcal/mol
GATCCACCGCTGGATC ((((((....)))))),50 °C,-39.8 kcal/mol
GTGGACCGAAAGGTCAC (((.(((....)))))),53.7 °C,-10.4 kcal/mol
GCTAGCGAAAGCTGCAGC ((((((....)))..))),46 °C,-13.2 kcal/mol
GCGAAACTCGC ((((...)))),47.4 °C,-18.9 kcal/mol
GTTGTCGGAAACGATAGC (.(.(((....))).).),32.4 °C,-17.1 kcal/mol
GGCTACGGAAACGTGGCC (((.(((....))).))),60.1 °C,-47.4 kcal/mol
GATCAAGTGGTTGATC ((((((....)))))),41.9 °C,-27.6 kcal/mol
GTCCCCGAAAGGGAAGAC ((((((....)))..))),44.5 °C,-13.5 kcal/mol
GATCGCTGGAGCGATC ((((((....)))))),68.5 °C,-37.8 kcal/mol
GCGTATGGAAACATACGC (((((((....))))))),68.2 °C,-37.7 kcal/mol
GGAGTACGAAAGTATTCC (((.(((....))).))),49.2 °C,-33.1 kcal/mol
GATCAAGTAATTGATC ((((((....)))))),50 °C,-32.1 kcal/mol
GATCCCTCCGGGGATC ((((((....)))))),65.3 °C,-31.3 kcal/mol
GCGCGACGAAAGTCCCGC (((.(((....))).))),57.5 °C,-42.8 kcal/mol

Sequence,Tm [1],folding enthalpy [2]
GATCGTCGGAACGATC ((((((....)))))),52.7 °C,-27.3 kcal/mol
CGCTATCGGAAACGAGCG (((..(((....)))))),41.8 °C,-27.1 kcal/mol
GGATTCGGAAACGAATTC (.(((((....))))).),47.7 °C,-33.2 kcal/mol
GTCGAAGGAAACTTCGAC (((((((....))))))),62.2 °C,-48.6 kcal/mol
GAATACCCGAAAGGGTTC (((..(((....)))))),33 °C,-7.33 kcal/mol
GATCACCTATGTGATC ((((((....)))))),57.1 °C,-40.1 kcal/mol
GACGACCGAAAGGTGGTC (((.(((....))).))),56 °C,-34.8 kcal/mol
GACCGCGGAAACGCAGTC (((.(((....))).))),48.9 °C,-24.6 kcal/mol
GTTCCCGAAAGGGAGAAC ((((((....)))..))),38 °C,-10.3 kcal/mol
GCGATTTCTCGC ((((....)))),49.5 °C,-24.4 kcal/mol
GCTGGGCGAAAGCTCGGC ((.(.((....)).).)),60.3 °C,-32.5 kcal/mol
GATGGCGAAAGCCATATC ((((((....)))..))),52.5 °C,-10.6 kcal/mol
GGGGTCGAAAGACTCCCC ((((((....)))..))),54.3 °C,-22.2 kcal/mol
GGTGCCGAAAGGCAACC ((((((....))).))),66.1 °C,-19.6 kcal/mol
GCCTAAACGAAAGTTGGC (((..(((....)))))),46.7 °C,-24.9 kcal/mol
GAGAGTACGAAAGTACTC (((..(((....)))))),55.2 °C,-11.7 kcal/mol
GGAATCGAAAGATTTCC ((((((....))).))),41.5 °C,-27 kcal/mol
GGGAAATCGAAAGATCCC (((..(((....)))))),36 °C,-21.6 kcal/mol
GCTCAAGAAATTGAGC ((((((....)))))),55.3 °C,-34.1 kcal/mol
GTATTGGCGAAAGCCTAC (((..(((....)))))),41.5 °C,-3.67 kcal/mol
GAGCCCGAAAGGGTTCTC ((((((....)))..))),66.9 °C,-19.9 kcal/mol
GTTGTAGAAATACAAC ((((((....)))))),47.5 °C,-32.4 kcal/mol
GCTACAGGAAACCGTAGC (((((.(....).))))),47.7 °C,-31.6 kcal/mol
GATCATTTGAATGATC ((((((....)))))),48.2 °C,-35.4 kcal/mol

Sequence,Tm [1],folding enthalpy [2]
GAGGATCCGAAAGGACTC (((..(((....)))))),30.6 °C,-13.3 kcal/mol
GATCGATCCGTCGATC ((((((....)))))),53.6 °C,-44.8 kcal/mol
GCAGCCGAAAGGCGGTGC ((((((....)))..))),57.1 °C,-15 kcal/mol
GCGTTGCGAAAGCGTCGC (((..((....))..))),63.6 °C,-20.8 kcal/mol
GCGTTATGACGC ((((....)))),56.2 °C,-25 kcal/mol
GGTAGCGAAAGCTTAACC ((((((....)))..))),38.1 °C,-16.7 kcal/mol
GTTCTCGGAAACAAGAAC (((((.(....).))))),33.9 °C,-14.8 kcal/mol
GATACCGAAAGGTTATC ((((((....))).))),37.6 °C,-17.7 kcal/mol
GGTCTCGAAAGAGGCACC ((((((....)))..))),39.1 °C,-14.5 kcal/mol
GGGGGGAAACCCCC (((((....))))),65.9 °C,-21.5 kcal/mol
GGGCTTGGAAACAGGCCC ((((.((....)).)))),59.1 °C,-43.9 kcal/mol
GCACCAGGAAACCGGTAC (.(((.(....).))).),22.2 °C,-8.98 kcal/mol
GTAGAATCGAAAGATTAC (((..(((....)))))),27.3 °C,-11 kcal/mol
GGTCGTGGAAACGCGACC (((((.(....).))))),60 °C,-50.9 kcal/mol
GTCGGAGGAAACTCCGGC (.(((((....))))).),58.5 °C,-30.5 kcal/mol
GCGGAGACCGC ((((...)))),53.2 °C,-24.4 kcal/mol
GACCGCGAAAGCGGGTC ((((((....))).))),68.8 °C,-11.9 kcal/mol
GCCGAGCGAAAGCACCGC ((.(.((....)).).)),38.5 °C,-14.1 kcal/mol
GCTCCGGGAAACCGGAAC (.(((((....))))).),43.2 °C,-12.4 kcal/mol
GCCTCAGGAAACCGAGGC (((((.(....).))))),53.5 °C,-45.1 kcal/mol
GCAAGGGCGAAAGCCTGC (((..(((....)))))),50.9 °C,-14 kcal/mol
